# From PubChem BioAssay
# RAM inhibit: blocks the yeast RAM network. S. cerevisiae dse1pr::URA3 reporter, 5-FOA growth OD615, 2 d; analog-sensitive cbk1-as2 kinase mutant strain. inhibition, % at 50 µM. 1.8% of 190,000 active;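 active = inhibition above a set limit, 3 SD over mean compound inhibition, cut at about 8.4% in these data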;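 also: 0% = DMSO-only wells with no growth and 100% = 10 µM 1-NA-PP1 full growth; inhibition rescues growth on 5-FOA so higher OD means more RAM inhibition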
# Yeast growth inh: chemicals that inhibit yeast BB579 growth in restrictive medium (lifespan-shortening candidates); S. cerevisiae BB579 growth, OD615, 48 h; inhibition, % at 10 µM; 0.51% of 140,000 active; AID 804;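 active = inhibition above a set limit, 3 SD over the mean compound inhibition, cut at about 44% in these data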
#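 Detection: OD615 turbidity measurement; Material: Saccharomyces cerevisiae DeaD strain BB579, replicative lifespan model yeast; Timing: 48 h exposure, 30 °C; Doses: single 10 µM dose; Medium: CSMM-D restrictive synthetic medium containing dextrose (glucose); Controls: amphotericin B at 10 µg/mL as positive control.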
# Yeast life ext: extends the lifespan of yeast | S. cerevisiae growth with nicotinamide, OD615; deaD strain in restrictive glucose medium | inhibition of the nicotinamide effect, % at 10 µM | 0.68% of 130,000 active | AID 775;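 active = inhibition above a set limit, placed 3 SD over the median of all compounds, cut at about 26% in these data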;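 also: 0% = nicotinamide-treated wells and 100% = cells grown without nicotinamide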
#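 assay system = DeaD-strain S. cerevisiae | buffer or medium = restrictive glucose medium | reagent = 1.5 mM nicotinamide | compound = 10 µM single point, 0.25% DMSO | incubation = 48 h compound exposure at 30 °C, humidified | signal = OD615 measurement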
# Active calls of the source: *; . = no result shown. An excerpt weighted towards active compounds, which were near 2.6% of everything screened.
SMILES,RAM inhibit,Yeast growth inh,Yeast life ext
O=C(Nc1nc2ccc(SC(F)F)cc2s1)c1ccc(NS(=O)(=O)c2ccc(F)c(F)c2)cc1,7,-45,0
O=S(=O)(c1ccc(Br)s1)N1CCC(Cc2ccccc2)CC1,1,18,-2
Cc1ccc(-n2c(C)cc(C(=O)NS(=O)(=O)c3ccc(C)cc3)c2C)cc1,8.6*,-28,15
CCOC(=O)c1nn(-c2ccccc2F)c2nc(-c3ccco3)c(C#N)c(=O)n12,5,-39,1
CCC(C)n1c(SCc2ccc([N+](=O)[O-])cc2)nc2ccsc2c1=O (stereo unspecified),9.6*,-10,1
CCOC(=O)c1nnc(-c2ccc(C)cc2)nc1Sc1cccc(Cl)c1,4,-60,3
COc1ccccc1NCC(=O)N/N=C(\C)c1cccs1,-1,.,.
CCN1C(=O)/C(=C/c2ccc(C)s2)SC1=Nc1ccc(OC)cc1,9.1*,-26,-11
COc1ccc(N2CCN(C(=O)c3ccc4ccccc4n3)CC2)cc1,1,.,.
Cn1c(C(=O)c2ccccc2[N+](=O)[O-])nc2ccccc21,0,.,.
Cc1ccc[n+](CC(=O)c2cc3ccccc3oc2=O)c1,3,-26,36*
Cc1ccc(-c2cc(-c3ccccc3Cl)[nH]n2)c(O)c1,0,92*,-19
CCN(CC)c1nc2ccccc2nc1C(C#N)C(=O)NCCc1ccccc1 (stereo unspecified),2,-38,-25
OC(CNCCC1C=Nc2ccccc21)Cn1c2ccc(Cl)cc2c2cc(Cl)ccc21 (stereo unspecified),2,99*,-12
COc1ccc(C)cc1NC(=O)COC(=O)Cc1ccc(-c2ccccc2)cc1,9.6*,-3,-2
COc1ccc(N2CCN(C(=O)CSc3nnc(-c4ccco4)n3C)CC2)cc1,1,.,.
O=C(NC(=S)N(CCCCO)C1CCCCC1)c1sc2ccccc2c1Cl,-1,27,-8
COc1ccc(C2CC(c3cccs3)=NN2C(=O)COC(=O)C2CCCCC2)cc1OC (stereo unspecified),1,.,.
Cc1cccc(/C=C2\CCC(=C3SCCCS3)C2=O)c1,9.4*,-41,-10
O=C(COC(=O)CNS(=O)(=O)c1c(Cl)cccc1Cl)Nc1ccccc1Sc1ccccc1,8,-41,7
CC(C)(C)C(=O)NC1(C(F)(F)F)NC(=O)N(c2ccc(F)cc2)C1=O (stereo unspecified),2,.,.
COc1ccc(S(=O)(=O)N2c3cc(C)ccc3OCC2C(C)(C)C)cc1 (stereo unspecified),5,-73,5
Cc1ccc(OCC(=O)N2CCc3ccccc3C2)c([N+](=O)[O-])n1,2,.,.
COc1ccc(F)cc1S(=O)(=O)Nc1cccc(C(=O)O)c1,1,-52,7
CC1(C)CC2c3cccc(C(=O)O)c3C(=O)N2c2c1ccc1ccccc21 (stereo unspecified),3,-21,48*
SMILES,RAM inhibit,Yeast growth inh,Yeast life ext
COc1ccc(CC2S/C(=N/N=C/c3ccc(O)cc3)NC2=O)cc1 (stereo unspecified),5,.,.
C#CCONC(=O)c1cc(OCC(F)(F)F)ccc1OCC(F)(F)F,2,-8,9
CCc1ccccc1N/N=C(/C)c1c(O)cc(C)oc1=O,-1,.,.
CCCCSCCCNC(=O)Nc1ccc(C)c(C)c1,0,.,.
O=C(O)CCC(=O)NNc1nc2ccccc2nc1-c1ccccc1,0,.,.
CCCCN(CCCC)c1ccc(C(=O)c2ccccc2C(=O)O)c(O)c1,4,-41,34*
Clc1cc(Cl)cc(CSc2nnc(-c3sccc3-n3cccc3)o2)c1,8,-16,-2
CC(=O)Oc1ccc2c(C)cc(=O)oc2c1,1,0,-9
CCNc1ccc(P(=O)(c2ccccc2)c2ccccc2)cc1,1,.,.
O=C(Nc1ccc(Cl)cc1)OCc1cc(-c2ccccc2Cl)on1,7,-45,-11
CCOc1ccc(N(Cc2ccccc2F)C2=NC3CS(=O)(=O)CC3S2)cc1 (stereo unspecified),1,.,.
CC(=O)NCCn1c(SCc2cc(=O)n3cc(Cl)ccc3n2)nc2ccccc2c1=O,11*,-28,-9
CCOc1ccc(N2CC(C(=O)NC3=NCCS3)CC2=O)cc1 (stereo unspecified),2,.,.
COC(=O)c1sc(-c2ccccc2)cc1NC(=O)c1cc(OC)cc(OC)c1,8.8*,-42,10
CCC(=O)Oc1ccc(C(=O)Nc2ccc3c(c2)OCO3)cc1,2,.,.
Cc1noc(C)c1COc1cccc(C(=O)NC(C)(C)C)c1,0,.,.
COc1ccc(-c2cc(C(F)(F)F)nc(N3CCCCCC3)n2)cc1,8.7*,-56,-9
Cc1ccc(S(=O)(=O)N2CCN(S(=O)(=O)N3CCCCCC3)CC2)cc1,4,.,.
COc1cccc(C2CC(c3ccccc3)=NN2S(=O)(=O)c2ccc(C)cc2)c1OC (stereo unspecified),11*,.,.
Cc1cccc(Nc2c([N+](=O)[O-])cc(C(=O)N3CC(=O)Nc4ccccc43)cc2[N+](=O)[O-])c1,9.5*,.,.
CCOC(=O)C1=C(N)Oc2c(oc(CO)cc2=O)C1c1ccccc1 (stereo unspecified),1,.,.
CCOC(=O)C(=Cc1cc(=O)c(OC)co1)C(=O)OCC,0,-16,35*
Cc1ccccc1-n1c(C)nnc1SCc1cc(=O)oc2ccc3ccccc3c12,0,-25,3
CCOC(=O)C1=C(C)NC(C)=C(C(=O)OCC)C1c1cccs1,-2,-26,-3
COc1ccc(C(=O)/C=C/Nc2ccc(C)cn2)cc1OC,2,52*,.
SMILES,RAM inhibit,Yeast growth inh,Yeast life ext
CN(CCc1ccccn1)C(=O)CCC1CCCN(C(=O)c2ccc3c(c2)OCCO3)C1 (stereo unspecified),1,.,.
O=C(NCCSCc1ccccc1)c1ccc(F)cc1,2,-5,1
COc1ccc(CNn2c(C)nc3ccccc3c2=O)cc1,2,-8,-9
COC(=O)Cn1c(=NC(=O)c2nc3ccccc3s2)sc2cc(S(N)(=O)=O)ccc21,8.6*,-37,2
O=[N+]([O-])c1cc2oc3c(c2c(C=NCc2ccncc2)c1O)CCCC3,0,9,67*
CC(C)(/C=N/NC(=O)CSCc1ccc(Cl)cc1)CCC#N,1,.,.
COc1ccc2[nH]c(=O)c(CN(Cc3ccco3)Cc3nnnn3Cc3ccccc3)cc2c1,9.7*,-28,-7
CC1CCC(N(CCCN)Cc2ccco2)CC1C (stereo unspecified),1,.,.
COc1ccc(CN(CC2CCCO2)C(=O)c2cc3sccc3n2C)c(OC)c1 (stereo unspecified),0,.,.
COc1ccc(/C=N/NC(=O)CN2CCSCC2)c(OC)c1,0,8,6
O=C(c1cccs1)n1nc(-c2ccco2)nc1SCc1ccccc1,10*,-42,-5
NNC(=O)c1cc2c(N3CCC(Cc4ccccc4)CC3)ncnc2s1,5,.,.
O=C(COc1ccccc1-c1ccccc1)NCc1cccc(Cl)c1,2,-9,-3
CC(=O)NCCn1c(SCc2ccccc2F)nc2ccccc2c1=O,-1,9,-11
COc1cc(/C=C\C(=O)NCc2ccc3[nH]c(C)cc3c2)cc(OC)c1OC,2,-24,-1
CNc1nc(-c2ccccn2)nnc1-c1ccccc1,1,-85,17
CCOC(=O)c1ccc(N/C=C/C(=O)c2ccc(OC)c(OC)c2)cc1,4,-42,-17
Cc1ccc(NC(=O)CCSc2ccccn2)cc1,1,4,-6
O=C(O)c1ccc(S(=O)(=O)Nc2ccc(O)c(Sc3nc4ccccc4s3)c2)cc1,9.8*,.,.
CC1CC2c3cccc(C(=O)O)c3C(=O)N2c2ccc(Cl)cc21 (stereo unspecified),3,.,.
